Laboratory results as given in ChEMBL document CHEMBL1126909, “Synthesis and pharmacological examination of benzofuran, indan, and tetralin analogues of 3,4-(methylenedioxy)amphetamine” (J Med Chem, 1993).
Active and inactive are the calls of the source.

Assays:
[1] = system: Rattus norvegicus; experiment: Percentage of nondisrupted animals selecting drug liver in S-1c trained at 0.500 mg/kg; assay type: functional; settings: dose 0.5 mg/kg
In short: (§1)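 Male Sprague-Dawley rats (175–200 g) held at about 80% of free-feeding weight were trained on two levers to tell (S)-1c·HCl 1.75 mg/kg from saline. Test drugs were given in 0.9% saline, ip, 30 min before sessions run under extinction. A session ended at 50 presses on one lever, or was scored disrupted if not done within 5 min. %SDL counts nondisrupted rats. ED50 and 95% CI were derived by Litchfield–Wilcoxon.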

[2] = system: Rattus norvegicus; experiment: Number of animals tested to that of number of animals disrupted in 3 trained at 1 mg/kg; Number of animals tested=10; assay type: functional
In short: (§2)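 Drug-discrimination rats were male Sprague-Dawley, 175–200 g, kept at about 80% of free-feeding weight. They were trained against saline on (S)-1c·HCl 1.75 mg/kg, 3·HCl 1.71 mg/kg or (S)-amphetamine sulfate 1 mg/kg. Test drug was given ip in 0.9% saline at 1 mL/kg, 30 min before sessions run under extinction. A session ended at 50 presses on one lever; failing 50 presses within 5 min was scored as disrupted.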

[3] = system: Rattus norvegicus; experiment: Number of animals tested to that of number of animals disrupted in S-1c trained at 0.250 mg/kg; Number of animals tested=15; assay type: functional; settings: dose 0.25 mg/kg; in short: as §2
[4] = system: Rattus norvegicus; experiment: Number of animals tested to that of number of animals disrupted in 3 trained at 0.125 mg/kg; Number of animals tested=10; assay type: functional; in short: as §2
[5] = system: Rattus norvegicus; experiment: Number of animals tested to that of number of animals disrupted in (s)-amphetamine trained at 0.250 mg/kg; Number of animals tested=14; assay type: functional; settings: dose 0.25 mg/kg; in short: as §2
[6] = species on record: Rattus norvegicus; experiment: Inhibitory concentration against [3H]- DA uptake in crude rat synaptosomes; assay type: functional; settings: Brain
In short: (§3)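 Crude synaptosomes from male Sprague-Dawley rat tissue homogenised in ice-cold isotonic sucrose. Preincubated 5 min at 37 °C under aeration with pargyline (final 100 μM), then chilled. Tritiated transmitter added at 10 nM final and uptake run 5 min at 37 °C. Catecholamine buffer had 0.06 mM ascorbate. Filtered and counted by scintillation. 9–10 concentrations in triplicate, 3–4 experiments, four-parameter logistic fit for IC50 ± SEM.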

[7] = species on record: Rattus norvegicus; experiment: Inhibitory concentration against [3H]- NE uptake in crude rat synaptosomes; assay type: functional; settings: Brain; in short: as §3
[8] = system: Rattus norvegicus; experiment: Percentage of nondisrupted animals selecting drug liver in (S)-amphetamine trained at 0.500 mg/kg; assay type: functional; settings: dose 0.5 mg/kg
In short: (§4)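 Rats and training are as above: male Sprague-Dawley, food-restricted, with training doses per drug group. Test drug was given ip in saline 30 min before extinction sessions. %SDL is the share of nondisrupted rats reaching 50 presses on the drug lever. A rat not completing 50 presses in 5 min was scored as disrupted.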

[9] = system: Rattus norvegicus; experiment: Number of animals tested to that of number of animals disrupted in 3 trained at 0.250 mg/kg; Number of animals tested=11; assay type: functional; settings: dose 0.25 mg/kg; in short: as §2
[10] = system: Rattus norvegicus; experiment: Number of animals tested to that of number of animals disrupted in S-1c trained at 0.500 mg/kg; Number of animals tested=15; assay type: functional; settings: dose 0.5 mg/kg; in short: as §2
[11] = species on record: Rattus norvegicus; experiment: Inhibitory concentration against [3H]- 5-HT uptake in crude rat synaptosomes; assay type: functional; settings: Brain; in short: as §3
[12] = system: Rattus norvegicus; experiment: Percentage of nondisrupted animals selecting drug liver in S-1c trained at 0.250 mg/kg; assay type: functional; settings: dose 0.25 mg/kg
[13] = system: Rattus norvegicus; experiment: Percentage of nondisrupted animals selecting drug liver in (S)-amphetamine trained at 0.250 mg/kg; assay type: functional; settings: dose 0.25 mg/kg; in short: as §4
[14] = system: Rattus norvegicus; experiment: Tested for drug-discrimination stimulus effect at 0.250 mg/kg in s)-amphetamine trained animals; NS= No substitution; assay type: functional, organism-based; parameters: dose 0.25 mg/kg
In short: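 Food-restricted male Sprague-Dawley rats were trained to tell (S)-amphetamine sulfate 1 mg/kg from saline. Test drug was given ip in 0.9% saline 30 min before extinction sessions, with 50 presses on one lever required within 5 min. No substitution was defined as 59% or less of nondisrupted rats selecting the drug lever, judged on the maximum across doses.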

[15] = system: Rattus norvegicus; experiment: Tested for drug-discrimination stimulus effect at 0.250 mg/kg in S-1c trained animals; 0.15-0.28; assay type: functional; in short: as §1
[16] = system: Rattus norvegicus; experiment: Percentage of nondisrupted animals selecting drug liver in (S)-amphetamine trained at 0.125 mg/kg; assay type: functional; in short: as §4
[17] = system: Rattus norvegicus; experiment: Percentage of nondisrupted animals selecting drug liver in S-1c trained at 0.125 mg/kg; assay type: functional; in short: as §4
[18] = system: Rattus norvegicus; experiment: Number of animals tested to that of number of animals disrupted in S-1c trained at 1 mg/kg; Number of animals tested=9; assay type: functional; in short: as §2
[19] = system: Rattus norvegicus; experiment: Percentage of nondisrupted animals selecting drug liver in 3 trained at 0.125 mg/kg; assay type: functional; in short: as §4
[20] = system: Rattus norvegicus; experiment: Percentage of nondisrupted animals selecting drug liver in 3 trained at 0.250 mg/kg; assay type: functional; settings: dose 0.25 mg/kg; in short: as §4
[21] = system: Rattus norvegicus; experiment: Number of animals tested to that of number of animals disrupted in 3 trained at 0.500 mg/kg; Number of animals tested=12; assay type: functional; settings: dose 0.5 mg/kg; in short: as §2
[22] = system: Rattus norvegicus; experiment: Percentage of nondisrupted animals selecting drug liver in S-1c trained at 1 mg/kg; assay type: functional
[23] = system: Rattus norvegicus; experiment: Number of animals tested to that of number of animals disrupted in (s)-amphetamine trained at 1 mg/kg; Number of animals tested=10; assay type: functional; in short: as §2
[24] = system: Rattus norvegicus; experiment: Percentage of nondisrupted animals selecting drug liver in 3 trained at 1 mg/kg; assay type: functional; in short: as §4
[25] = system: Rattus norvegicus; experiment: Number of animals tested to that of number of animals disrupted in (s)-amphetamine trained at 0.125 mg/kg; Number of animals tested=15; assay type: functional; in short: as §2
[26] = system: Rattus norvegicus; experiment: Percentage of nondisrupted animals selecting drug liver in 3 trained at 0.500 mg/kg; assay type: functional; settings: dose 0.5 mg/kg; in short: as §4
[27] = system: Rattus norvegicus; experiment: Number of animals tested to that of number of animals disrupted in (s)-amphetamine trained at 0.500 mg/kg; Number of animals tested=15; assay type: functional; settings: dose 0.5 mg/kg
[28] = system: Rattus norvegicus; experiment: Number of animals tested to that of number of animals disrupted in S-1c trained at 0.125 mg/kg; Number of animals tested=14; assay type: functional; in short: as §2
[29] = system: Rattus norvegicus; experiment: Percentage of nondisrupted animals selecting drug liver in (S)-amphetamine trained at 1 mg/kg; assay type: functional; in short: as §4
[30] = system: Rattus norvegicus; experiment: Number of animals tested to that of number of animals disrupted in 3 trained at 0.429 mg/kg; Number of animals tested=12; assay type: functional; in short: as §2
[31] = system: Rattus norvegicus; experiment: Percentage of nondisrupted animals selecting drug liver in 3 trained at 0.214 mg/kg; SDL; assay type: functional; in short: as §4
[32] = system: Rattus norvegicus; experiment: Percentage of nondisrupted animals selecting drug liver in 3 trained at 0.429 mg/kg; SDL; assay type: functional; in short: as §4
[33] = system: Rattus norvegicus; experiment: Percentage of nondisrupted animals selecting drug liver in 3 trained at 0.643 mg/kg; SDL; assay type: functional; in short: as §4
[34] = system: Rattus norvegicus; experiment: Number of animals tested to that of number of animals disrupted in 3 trained at 1.286 mg/kg; Number of animals tested=8; assay type: functional; in short: as §2
[35] = system: Rattus norvegicus; experiment: Number of animals tested to that of number of animals disrupted in 3 trained at 0.214 mg/kg; Number of animals tested=12; assay type: functional; in short: as §2
[36] = system: Rattus norvegicus; experiment: Percentage of nondisrupted animals selecting drug liver in 3 trained at 1.286 mg/kg; SDL; assay type: functional; in short: as §4
[37] = system: Rattus norvegicus; experiment: Percentage of nondisrupted animals selecting drug liver in 3 trained at 0.108 mg/kg; SDL; assay type: functional; in short: as §4
[38] = system: Rattus norvegicus; experiment: Percentage of nondisrupted animals selecting drug liver in S-1c trained at 0.857 mg/kg; SDL; assay type: functional
[39] = system: Rattus norvegicus; experiment: Number of animals tested to that of number of animals disrupted in 3 trained at 0.857 mg/kg; Number of animals tested=12; assay type: functional; in short: as §2
[40] = system: Rattus norvegicus; experiment: Number of animals tested to that of number of animals disrupted in S-1c trained at 0.857 mg/kg; Number of animals tested=11; assay type: functional; in short: as §2
[41] = system: Rattus norvegicus; experiment: Percentage of nondisrupted animals selecting drug liver in 3 trained at 0.857 mg/kg; SDL; assay type: functional; in short: as §4
[42] = system: Rattus norvegicus; experiment: Number of animals tested to that of number of animals disrupted in S-1c trained at 0.643 mg/kg; Number of animals tested=12; assay type: functional
[43] = system: Rattus norvegicus; experiment: Percentage of nondisrupted animals selecting drug liver in S-1c trained at 0.108 mg/kg; SDL; assay type: functional; in short: as §4
[44] = system: Rattus norvegicus; experiment: Percentage of nondisrupted animals selecting drug liver in S-1c trained at 0.643 mg/kg; SDL; assay type: functional
[45] = system: Rattus norvegicus; experiment: Number of animals tested to that of number of animals disrupted in S-1c trained at 0.215 mg/kg; Number of animals tested=10; assay type: functional; in short: as §2
[46] = system: Rattus norvegicus; experiment: Number of animals tested to that of number of animals disrupted in S-1c trained at 0.108 mg/kg; Number of animals tested=7; assay type: functional; in short: as §2
[47] = system: Rattus norvegicus; experiment: Percentage of nondisrupted animals selecting drug liver in S-1c trained at 0.215 mg/kg; SDL; assay type: functional; in short: as §4
[48] = system: Rattus norvegicus; experiment: Number of animals tested to that of number of animals disrupted in 3 trained at 0.108 mg/kg; Number of animals tested=8; assay type: functional; in short: as §2
[49] = system: Rattus norvegicus; experiment: Number of animals tested to that of number of animals disrupted in 3 trained at 0.643 mg/kg; Number of animals tested=12; assay type: functional; in short: as §2
[50] = system: Rattus norvegicus; experiment: Tested for drug-discrimination stimulus effect at 0.215 mg/kg in S-1c trained animals; 0.23-0.57; assay type: functional; in short: as §1
[51] = system: Rattus norvegicus; experiment: Number of animals tested to that of number of animals disrupted in S-1c trained at 0.429 mg/kg; Number of animals tested=10; assay type: functional; in short: as §2
[52] = system: Rattus norvegicus; experiment: Percentage of nondisrupted animals selecting drug liver in S-1c trained at 0.429 mg/kg; SDL; assay type: functional

CC(N)Cc1ccc2c(c1)CCC2 (stereo not drawn)
SDL [1]: 100%
Activity [2]: 8
Activity [3]: 5
Activity [4]: 2
Activity [5]: 2
IC50 [6]: 1850 nM
IC50 [7]: 849 nM
SDL [8]: 0%
Activity [9]: 5
Activity [10]: 3
IC50 [11]: 82 nM
SDL [12]: 70%
SDL [13]: 0%
ED50 [14]: inactive
ED50 [15]: 0.2 mg/kg
SDL [16]: 0%
SDL [17]: 9%
Activity [18]: 2
SDL [19]: 13%
SDL [20]: 17%
Activity [21]: 6
SDL [22]: 100%
Activity [23]: 6
SDL [24]: 100%
Activity [25]: 2
SDL [26]: 83%
Activity [27]: 7
Activity [28]: 3
SDL [29]: 0%

CC(N)Cc1ccc2c(c1)OCO2 (stereo not drawn) [TENAMFETAMINE]
IC50 [6]: 1360 nM
IC50 [7]: 629 nM
IC50 [11]: 369 nM

CC(N)Cc1ccc2c(c1)OCC2 (stereo not drawn)
Activity [30]: 6
SDL [31]: 17%
SDL [32]: 83%
SDL [33]: 100%
IC50 [6]: 2000 nM
IC50 [7]: 980 nM
Activity [34]: 6
Activity [35]: 6
SDL [36]: 100%
SDL [37]: 0%
SDL [38]: 100%
IC50 [11]: 322 nM
Activity [39]: 2
Activity [40]: 5
SDL [41]: 90%
Activity [42]: 4
SDL [43]: 0%
SDL [44]: 88%
Activity [45]: 3
Activity [46]: 2
SDL [47]: 14%
Activity [48]: 6
Activity [49]: 5
ED50 [50]: 0.4 mg/kg
Activity [51]: 3
SDL [52]: 57%
